Screening data as filed in PubChem BioAssay.
A selection: hits, their analogues and other compounds. The true share with any hit is near 1.7%.
APJ antag: antagonists of human APJ apelin receptor. CHO-K1 APJ beta-arrestin complementation, luminescence. inhibition, % at 20 µM. P35414. 330,000 compounds, 0.32% hits;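 active = inhibition above about 40% at 20 µM, limit read from the data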;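 also: cells challenged with 10 nM apelin-13 agonist together with compound; plate controls were apelin-13 plus DMSO wells for no effect and DMSO wells lacking apelin-13 for full effect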
APJ agonist: activates the human apelin receptor APJ; 330,000 compounds, 0.11% hits; activation, % at 20 µM; AID 2520; CHO-K1 APJ PathHunter beta-arrestin, luminescence; 0% DMSO wells, 100% apelin;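 active = activation more than six SD over the plate average, tested at 20 µM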;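 also: 0% = DMSO alone and 100% = apelin-13 at 10 nM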
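Assay system: engineered CHO-K1 APJ arrestin reporter cells; Amount: 1000 CHO-K1 reporter cells seeded per well; Dosing: one dose, 20 µM compound, 1% DMSO; Times: compound stimulation 90 min at 25 °C, detection 60 min; Measured by: luminescent beta-gal fragment complementation, chemiluminescent substrate; Read-out: APJ–arrestin association signal; Controls: DMSO vs Apelin-13 10 nM.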
PfG6PD inh: PfG6PD (Plasmodium falciparum) enzyme inhibition. PfGluPho enzyme, NADPH resazurin-diaphorase fluorescence. inhibition, % at 20 µM. 350,000 compounds, 0.78% hits;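 active = inhibition reaching at least a set limit at 20 µM in the primary screen, cut at about 59% in these data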;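 also: 0% = DMSO wells with substrate and 100% = DMSO wells lacking glucose-6-phosphate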
CXCR6 block: blocks human CXCR6 beta-arrestin recruitment; CHO-K1 PathHunter CXCR6 beta-arrestin, luminescence; 360,000 compounds, 0.36% hits; O00574; inhibition, % at 20 µM; AID 602244; in the data active = inhibition above about 34%, passing the limit was not always enough;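 also: antagonist mode with CXCL16 agonist at 10 nM final; 0% = 10 nM CXCL16 with DMSO and 100% = unstimulated wells without agonist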
Target sequence (O00574 whole entry, looked up): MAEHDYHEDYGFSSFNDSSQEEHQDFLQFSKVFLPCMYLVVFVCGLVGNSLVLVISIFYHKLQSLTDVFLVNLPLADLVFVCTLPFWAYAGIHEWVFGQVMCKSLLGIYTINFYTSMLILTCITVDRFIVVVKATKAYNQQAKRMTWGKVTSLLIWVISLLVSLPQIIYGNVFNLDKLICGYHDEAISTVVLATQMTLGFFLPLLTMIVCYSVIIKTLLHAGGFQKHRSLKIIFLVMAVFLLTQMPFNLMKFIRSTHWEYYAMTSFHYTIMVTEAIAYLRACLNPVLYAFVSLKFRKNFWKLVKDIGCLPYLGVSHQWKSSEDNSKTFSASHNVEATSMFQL
CCR6 antag: antagonists of human CCR6 receptor. inhibition, % at 20 µM. P51684. AID 493098. CHO-K1 CCR6 PathHunter beta-arrestin, luminescence, CCL20-stimulated. 340,000 compounds, 0.49% hits;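 active = compounds whose inhibition of the agonist-driven luminescence signal at 20 µM reaches about 50%, limit read from the data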;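 also: cells stimulated with CCL20 at 14 nM final; plate controls were DMSO with CCL20 for no effect and DMSO without agonist for full effect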
Target sequence (P51684 whole entry, looked up): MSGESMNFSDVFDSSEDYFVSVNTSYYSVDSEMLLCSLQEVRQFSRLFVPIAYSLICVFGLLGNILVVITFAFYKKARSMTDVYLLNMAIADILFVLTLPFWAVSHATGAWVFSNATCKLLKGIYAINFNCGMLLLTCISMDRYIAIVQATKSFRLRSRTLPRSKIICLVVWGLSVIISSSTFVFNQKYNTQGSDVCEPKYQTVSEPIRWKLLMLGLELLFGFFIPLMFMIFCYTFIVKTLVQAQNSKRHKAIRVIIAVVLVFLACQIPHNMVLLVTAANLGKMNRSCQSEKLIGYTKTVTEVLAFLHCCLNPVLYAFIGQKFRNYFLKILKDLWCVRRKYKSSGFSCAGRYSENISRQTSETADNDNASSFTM
Beta2AR agonist: human beta-2 adrenergic receptor agonism by FAP; Am2.2-beta2AR cells, FAP receptor internalization, flow cytometry; response, % (concentration not given with the values); 340,000 compounds, 0.43% hits; AID 504454;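 active = response above a set limit, near 3 SD of response in nonfluorescent compounds, cut at about 42% in these data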
B2AR ag CP1: human beta-2 adrenergic receptor agonism, cherry pick | AID 540358 | 1,100 compounds, 25% hits | percent response (surface receptor), % at 10 µM | shares compounds with Beta2AR agonist | Am2.2-beta2AR cells, FAP surface receptor, flow cytometry; active compounds read low;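 active = surface receptor percent response at or below 58%, roughly 3 SD from nonfluorescent compounds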
B2AR FAP counter: fluorescence artifact in beta-2AR agonist FAP counterscreen. shares compounds with Beta2AR agonist. Am2.2 cells, FAP fluorogen flow cytometry; active compounds read low. calls only at 10 µM. 1,100 tested, under 10 active. AID 588765;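 active = percent response below a set limit in fluorescence channel 1 and below 50% in channel 8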
An asterisk follows results filed as active; i = inactive; / = no result given.

SMILES	APJ antag	APJ agonist	PfG6PD inh	CXCR6 block	CCR6 antag	Beta2AR agonist	B2AR ag CP1	B2AR FAP counter
CCOC(=O)C1=CCN(S(=O)(=O)c2ccccc2Cl)C1c1ccc(C)cc1 (stereo unspecified)	/	/	/	2.0	/	/	/	/
CCOC(=O)C1(C)C=C(Nc2ccc(O)cc2)C(=O)N1c1ccc(O)cc1 (stereo unspecified)	-13.6	-0.1	14.5	-5.7	9.1	51.8*	27.5*	i
Oc1ccccc1/C=N/Nc1nn[nH]n1	-16.1	8.4	51.7	-11.0	-4.7	1.4	/	/
Cc1cc(Br)ccc1OCc1nnc(-c2ccccc2)o1	/	/	-7.9	-10.0	14.2	-4.2	118.0	i
Cc1ccc(SCC(=O)Nc2ccc(-c3nc4ccccc4[nH]3)cc2)cc1	7.1	0.8	4.4	4.5	15.8	106.9*	16.5*	i
O=C1CN(S(=O)(=O)c2cccc(Cl)c2Cl)c2ccccc2N1	23.5	0.4	22.1	-9.7	15.2	46.1*	26.1*	i
Cc1ccc2nc(N(CCCN(C)C)C(=O)c3ccc(Br)s3)sc2c1	6.7	-2.0	-5.9	-1.6	24.6	54.1*	96.3	i
COc1ccc(NC(=O)COc2ccc(S(=O)(=O)N3CCOCC3)cc2C)cc1OC	10.9	-1.6	-0.9	-5.1	1.5	5.5	110.8	i
O=C(NCCc1cccc(Cl)c1)c1ccc2c(c1)OCO2	-1.4	-4.0	17.9	1.1	2.9	6.1	/	/
CC(NC(=O)C1C(=O)N(CCO)C2(C)CC1c1ccccc1O2)c1ccccc1 (stereo unspecified)	-1.7	-1.3	1.2	-8.0	7.9	0.6	/	/
Cc1ccccc1Cn1c(=N)n(CC(=O)c2ccc([N+](=O)[O-])cc2)c2ccccc21	/	/	24.4	-24.3	-5.1	54.8*	22.2*	i
COc1cccc(NC(=O)C(OC(=O)c2ccc([N+](=O)[O-])o2)c2ccccc2)c1 (stereo unspecified)	-14.1	6.2	15.6	-24.5	-24.8	3.9	/	/
O=C1CC(c2cc(Br)ccc2F)c2cc3c(cc2N1)CCC3 (stereo unspecified)	14.6	-3.5	-3.5	12.6	-2.2	56.2*	95.2	i
CCCCC[C@H](C)N1C[C@@H](COCc2ccccc2)Oc2cc(N3CCC[C@H]3C(N)=O)ccc2S1(=O)=O	/	/	/	14.1	/	/	/	/
CCCc1nc2oc3c(NCC(C)O)ncnc3c2c2c1CCCC2 (stereo unspecified)	16.0	-0.3	7.7	3.0	15.1	-2.1	124.9	i
Cc1cc(N2CCN(C(=O)c3ccco3)CC2)c2ccccc2n1	1.3	0.1	-4.3	-6.5	18.0	-4.0	/	/
COc1ccc(Nc2nnc(-c3ccc(C)cc3)c3ccccc23)cc1C(=O)N1CCCCC1	-0.9	-2.9	0.3	9.8	20.0	20.8	/	/
CCOc1ccc(C(=O)C(CCC(CN(C)C)C(=O)c2ccc(OCC)cc2)CN(C)C)cc1 (stereo unspecified)	/	/	12.8	18.9	32.2	110.0*	82.3	i
COc1ccccc1-c1cc(C(F)(F)F)nc(S(=O)(=O)CCCC(=O)N2CCOCC2)n1	15.0	3.0	-16.3	26.3	-2.4	46.8*	92.2	i
COCc1cccc(-c2csc(C(NC(C)=O)c3ccccc3)n2)c1 (stereo unspecified)	/	/	/	0.1	/	/	/	/
O=C(Nc1ccccc1)c1ccc2ccccc2n1	-7.7	-4.9	24.0	-11.8	16.4	10.2	/	/
CC(=O)N1CCN(c2ccc(NC(=O)c3cccc([N+](=O)[O-])c3)cc2)CC1	4.4	1.7	1.6	-0.9	7.2	2.5	/	/
CC(C)[C@H](N)c1cn([C@@H](CC(N)=O)C(=O)N2CCNCC2)nn1	12.0	-0.9	-3.4	2.9	8.8	2.3	/	/
CC(C)[C@H](NC(=O)c1ccc(C(C)(C)C)cc1)C(=O)N1CCN(Cc2ccc3c(c2)OCO3)CC1	12.3	-3.1	21.7	5.6	20.3	4.0	/	/
Oc1c(CN2CCOCC2)cc(COCc2ccccc2)c2cccnc12	/	/	-27.2	19.3	31.2	-1.8	92.1	i
SMILES	APJ antag	APJ agonist	PfG6PD inh	CXCR6 block	CCR6 antag	Beta2AR agonist	B2AR ag CP1	B2AR FAP counter
Cc1ccccc1Oc1ccc2c(c1)[C@@H]1C[C@H](N(C)C(=O)Nc3cc(Cl)cc(Cl)c3)[C@H]([C@H](C)O)C(=O)N1CC2	/	/	15.1	0.5	0.5	6.4	/	/
Cc1nc(SCc2nc3c([N+](=O)[O-])cccc3[nH]2)c2oc3ccccc3c2n1	-10.6	-2.1	-1.7	-7.2	-7.6	52.0*	124.3	i
CC(C)C[C@@H](CN)NC(=O)c1nc[nH]c1C(=O)N[C@@H](CC(C)C)C(=O)CNC[C@H](C)NC(=O)c1nc[nH]c1C(=O)N[C@@H](CC(=O)O)C(=O)O	/	/	0.0	1.1	11.9	10.1	/	/
COc1ccc(NC(=O)C2C(=O)N(C)C3(C)CC2c2ccccc2O3)cc1 (stereo unspecified)	-0.5	-3.4	8.0	-48.0	-12.6	-1.1	/	/
CC(NC(=O)COC(=O)c1ccc(OCC2CCCO2)cc1)c1ccccc1Cl (stereo unspecified)	14.5	-0.7	5.8	1.7	5.3	-7.0	/	/
COc1ccc(C2=NN(C(=O)c3cccs3)C(c3ccc(OC)cc3)C2)cc1 (stereo unspecified)	-14.0	-1.0	4.4	0.3	5.8	43.5*	43.5*	i
COc1ccccc1CN1CC(C(=O)NCc2cc(F)ccc2C)CCC1=O (stereo unspecified)	-5.3	-5.9	-9.3	-0.2	18.9	11.8	/	/
Brc1ccc(-c2nnc(Cc3ccccc3)o2)cc1	-5.4	-2.4	5.6	-3.1	12.8	-14.0	133.2	i
COC(=O)CS(=O)(=O)c1ccsc1C(=O)Nc1ccc(F)c(F)c1	5.8	-1.4	-9.0	-5.0	17.1	46.6*	100.8	i
CC(C)(NC(=O)NC(CO)c1ccccc1)c1cccc(C(C)(C)NC(=O)NC(CO)c2ccccc2)c1 (stereo unspecified)	21.0	-4.6	11.8	2.6	6.0	-8.3	109.6	i
COc1ccc(-c2nnc(COc3ccc(Br)cc3C)o2)cc1	-7.9	0.5	12.5	4.6	3.0	-3.6	107.3	i
CCOC(=O)c1ccc(NC(=O)COc2ccc(S(=O)(=O)N3CCCC3)cc2)cc1	1.5	3.9	5.0	0.5	7.3	97.8*	20.8*	i
CC(C)Oc1cccc(C(=O)Nc2ccc(NC(=O)c3ccco3)cc2)c1	-0.9	1.1	-12.1	-6.5	-5.9	-9.8	147.8	i
COc1cc(NC(=O)c2csc(-c3ccncc3)n2)cc(C(=O)Nc2cccc(C(F)(F)F)c2)c1	-42.7	7.8	18.8	10.8	5.8	60.3*	85.6	i
COc1ccccc1NC(=O)Nc1nc(CC(=O)N2CCN(c3ccc(F)cc3)CC2)cs1	-26.2	9.8	18.5	-7.4	-1.5	9.5	/	/
